In ChEMBL document CHEMBL1141663, “Synthesis and antibacterial activity of bis-[2-hydroxy-3-(1,7,8,9,10-pentamethyl-3,5-dioxo-4-aza-tricyclo[5.2.1.0(2,6)]dec-8-en-4-yloxy)-propyl]-dimethyl-ammonium chloride” (2008):
The source made the active and inactive calls.

Key:
[1] = system: Staphylococcus aureus; assay: Antibacterial activity against methicillin-resistant Staphylococcus aureus 83/05 isolates after 18 hrs; type: functional
Method in brief: (§1)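 Agar-dilution MIC on Mueller–Hinton II agar per CLSI guidelines. Aqueous test solutions were added to liquid agar to give two dilution series across 6.25–400 µg/mL. Solidified plates were spot-inoculated with 2 µL aliquots to a final inoculum of 10^4 […]. […] Strains were standard S. aureus strains or hospital patient isolates typed MSSA/MRSA.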

[2] = system: Bordetella bronchiseptica; assay: microbe, parasite or virus in culture; conditions: ATCC 4617, read-out: IZ
[3] = system: Enterococcus hirae; assay: Antibacterial activity against Enterococcus hirae ATCC 10541 at 5 ug/disk after 24 to 48 hrs by disc-diffusion method; type: functional, organism-based
[4] = system: Staphylococcus aureus; assay: Antibacterial activity against Staphylococcus aureus ATCC 25923 after 18 hrs; type: functional; conditions: ATCC 25923, 18 h; method in brief: as §1
[5] = system: Escherichia coli; assay: microbe, parasite or virus in culture; conditions: ATCC 10538, read-out: IZ
[6] = system: Staphylococcus aureus; assay: Antibacterial activity against methicillin-resistant Staphylococcus aureus 93/06 isolates after 18 hrs; type: functional; method in brief: as §1
[7] = system: Staphylococcus aureus; assay: Antibacterial activity against methicillin-resistant Staphylococcus aureus 29/04 isolates after 18 hrs; type: functional; method in brief: as §1
[8] = system: Staphylococcus aureus; assay: Antibacterial activity against Staphylococcus aureus ATCC 29213 after 18 hrs; type: functional; conditions: ATCC 29213, 18 h; method in brief: as §1
[9] = system: Staphylococcus aureus; assay: Antibacterial activity against methicillin-resistant Staphylococcus aureus 46/05 isolates after 18 hrs; type: functional; method in brief: as §1
[10] = system: Staphylococcus aureus; assay: Antibacterial activity against methicillin-resistant Staphylococcus aureus 47/05 isolates after 18 hrs; type: functional; method in brief: as §1
[11] = system: Staphylococcus aureus; assay: Antibacterial activity against methicillin-resistant Staphylococcus aureus 54/05 isolates after 18 hrs; type: functional; method in brief: as §1
[12] = system: Staphylococcus aureus; assay: microbe, parasite or virus in culture; conditions: ATCC 6538P, read-out: IZ
[13] = system: Staphylococcus aureus; assay: Antibacterial activity against methicillin-resistant Staphylococcus aureus 79/05 isolates after 18 hrs; type: functional; method in brief: as §1
[14] = system: Staphylococcus aureus; assay: Antibacterial activity against methicillin-susceptible Staphylococcus aureus 69/05 isolates after 18 hrs; type: functional; method in brief: as §1
[15] = system: Staphylococcus aureus; assay: Antibacterial activity against methicillin-resistant Staphylococcus aureus 48/05 isolates after 18 hrs; type: functional; method in brief: as §1
[16] = system: Staphylococcus aureus; assay: microbe, parasite or virus in culture; conditions: ATCC 29213, read-out: IZ
[17] = system: Staphylococcus aureus; assay: Antibacterial activity against methicillin-susceptible Staphylococcus aureus 28/04 isolates after 18 hrs; type: functional; method in brief: as §1
[18] = system: Staphylococcus aureus; assay: Antibacterial activity against methicillin-resistant Staphylococcus aureus 55/05 isolates after 18 hrs; type: functional; method in brief: as §1
[19] = system: Staphylococcus aureus; assay: Antibacterial activity against methicillin-susceptible Staphylococcus aureus 14/04 isolates after 18 hrs; type: functional; method in brief: as §1
[20] = system: Staphylococcus aureus; assay: Antibacterial activity against methicillin-susceptible Staphylococcus aureus 38/05 isolates after 18 hrs; type: functional; method in brief: as §1
[21] = system: Bacillus subtilis; assay: microbe, parasite or virus in culture; conditions: ATCC 6633, read-out: IZ
[22] = system: Staphylococcus aureus; assay: Antibacterial activity against Staphylococcus aureus ATCC 6538P after 18 hrs; type: functional; method in brief: as §1
[23] = system: Staphylococcus aureus; assay: Antibacterial activity against methicillin-susceptible Staphylococcus aureus 65/05 isolates after 18 hrs; type: functional; method in brief: as §1
[24] = system: Staphylococcus aureus; assay: Antibacterial activity against methicillin-susceptible Staphylococcus aureus 7/04 isolates after 18 hrs; type: functional; method in brief: as §1
[25] = system: Staphylococcus aureus; assay: Antibacterial activity against methicillin-susceptible Staphylococcus aureus 2/04 isolates after 18 hrs; type: functional; method in brief: as §1
[26] = system: Pseudomonas aeruginosa; assay: microbe, parasite or virus in culture; conditions: NCTC 6749, read-out: IZ
[27] = system: Staphylococcus aureus; assay: microbe, parasite or virus in culture; conditions: ATCC 25923, read-out: IZ
[28] = system: Staphylococcus aureus; assay: microbe, parasite or virus in culture; conditions: NCTC 4163, read-out: IZ
[29] = system: Staphylococcus aureus; assay: Antibacterial activity against methicillin-resistant Staphylococcus aureus 53/05 isolates after 18 hrs; type: functional; method in brief: as §1
[30] = system: Staphylococcus aureus; assay: Antibacterial activity against methicillin-resistant Staphylococcus aureus 91/06 isolates after 18 hrs; type: functional; method in brief: as §1
[31] = system: Staphylococcus aureus; assay: Antibacterial activity against methicillin-susceptible Staphylococcus aureus 60/05 isolates after 18 hrs; type: functional; method in brief: as §1
[32] = system: Staphylococcus aureus; assay: Antibacterial activity against methicillin-susceptible Staphylococcus aureus 4/04 isolates after 18 hrs; type: functional; method in brief: as §1
[33] = system: Staphylococcus aureus; assay: Antibacterial activity against methicillin-susceptible Staphylococcus aureus 3/04 isolates after 18 hrs; type: functional; method in brief: as §1
[34] = system: Candida albicans; assay: Antimicrobial activity against Candida albicans ATCC 10231 at 5 ug/disk after 24 to 48 hrs by disc-diffusion method; type: functional, organism-based
[35] = system: Staphylococcus aureus; assay: Antibacterial activity against methicillin-susceptible Staphylococcus aureus 6/04 isolates after 18 hrs; type: functional; method in brief: as §1
[36] = system: Staphylococcus aureus; assay: Antibacterial activity against methicillin-susceptible Staphylococcus aureus 102/06 isolates after 18 hrs; type: functional; method in brief: as §1
[37] = system: Staphylococcus aureus; assay: Antibacterial activity against methicillin-susceptible Staphylococcus aureus 49/05 isolates after 18 hrs; type: functional; method in brief: as §1
[38] = system: Escherichia coli; assay: microbe, parasite or virus in culture; conditions: ATCC 25922, read-out: IZ
[39] = system: Staphylococcus aureus; assay: Antibacterial activity against methicillin-resistant Staphylococcus aureus 19/04 isolates after 18 hrs; type: functional; method in brief: as §1
[40] = system: Staphylococcus aureus; assay: Antibacterial activity against methicillin-susceptible Staphylococcus aureus 101/06 isolates after 18 hrs; type: functional; method in brief: as §1
[41] = system: Staphylococcus aureus; assay: Antibacterial activity against Staphylococcus aureus NCTC 4163 after 18 hrs; type: functional; conditions: NCTC 4163, 18 h; method in brief: as §1
[42] = system: Staphylococcus aureus; assay: Antibacterial activity against methicillin-susceptible Staphylococcus aureus 72/05 isolates after 18 hrs; type: functional; method in brief: as §1
[43] = system: Staphylococcus aureus; assay: Antibacterial activity against methicillin-resistant Staphylococcus aureus 1/04 isolates after 18 hrs; type: functional; method in brief: as §1
[44] = system: Staphylococcus aureus; assay: Antibacterial activity against methicillin-susceptible Staphylococcus aureus 98/06 isolates after 18 hrs; type: functional; method in brief: as §1
[45] = system: Pseudomonas aeruginosa; assay: microbe, parasite or virus in culture; conditions: ATCC 15442, read-out: IZ
[46] = system: Staphylococcus aureus; assay: Antibacterial activity against methicillin-susceptible Staphylococcus aureus 40/05 isolates after 18 hrs; type: functional; method in brief: as §1
[47] = system: Staphylococcus aureus; assay: Antibacterial activity against methicillin-susceptible Staphylococcus aureus 42/05 isolates after 18 hrs; type: functional; method in brief: as §1
[48] = system: Staphylococcus aureus; assay: Antibacterial activity against methicillin-resistant Staphylococcus aureus 92/06 isolates after 18 hrs; type: functional; method in brief: as §1
[49] = system: Staphylococcus aureus; assay: Antibacterial activity against methicillin-resistant Staphylococcus aureus 56/05 isolates after 18 hrs; type: functional; method in brief: as §1
[50] = system: Bordetella bronchiseptica; assay: Antibacterial activity against Bordetella bronchiseptica ATCC 4617 at 10 ug/disk after 24 to 48 hrs by disc-diffusion method; type: functional, organism-based
[51] = system: Escherichia coli; assay: Antibacterial activity against Escherichia coli ATCC […] at 10 ug/disk after 24 to 48 hrs by disc-diffusion method; type: functional, organism-based
[52] = system: Staphylococcus aureus; assay: Antibacterial activity against Staphylococcus aureus ATCC 6538P at 10 ug/disk after 24 to 48 hrs by disc-diffusion method
[53] = system: Pseudomonas aeruginosa; assay: Antibacterial activity against Pseudomonas aeruginosa ATCC […] at 10 ug/disk after 24 to 48 hrs by disc-diffusion method; type: functional, organism-based
[54] = system: Candida albicans; assay: microbe, parasite or virus in culture; conditions: ATCC 10231, read-out: IZ
[55] = system: Enterococcus hirae; assay: Antibacterial activity against Enterococcus hirae ATCC 10541 at 10 ug/disk after 24 to 48 hrs by disc-diffusion method
[56] = system: Staphylococcus aureus; assay: Antibacterial activity against Staphylococcus aureus NCTC 4163 at 10 ug/disk after 24 to 48 hrs by disc-diffusion method; type: functional, organism-based
[57] = system: Staphylococcus aureus; assay: Antibacterial activity against Staphylococcus aureus ATCC 25923 at 10 ug/disk after 24 to 48 hrs by disc-diffusion method
[58] = system: Bacillus subtilis; assay: Antibacterial activity against Bacillus subtilis ATCC 6633 at 10 ug/disk after 24 to 48 hrs by disc-diffusion method; type: functional, organism-based
[59] = system: Staphylococcus aureus; assay: Antibacterial activity against Staphylococcus aureus ATCC 29213 at 10 ug/disk after 24 to 48 hrs by disc-diffusion method; type: functional, organism-based
[60] = system: Pseudomonas aeruginosa; assay: Antibacterial activity against Pseudomonas aeruginosa NCTC 6749 at 10 ug/disk after 24 to 48 hrs by disc-diffusion method; type: functional, organism-based
[61] = system: Escherichia coli; assay: Antibacterial activity against Escherichia coli ATCC […] at 10 ug/disk after 24 to 48 hrs by disc-diffusion method; type: functional, organism-based

O=C(O)c1cn(C2CC2)c2cc(N3CCNCC3)c(F)cc2c1=O [CIPROFLOXACIN]
> 128 µg/mL: MIC [30]
128 µg/mL: MIC [6] | MIC [10] | MIC [11] | MIC [13] | MIC [15] | MIC [18] | MIC [29]
8 µg/mL: MIC [48]
32 µg/mL: MIC [1] | MIC [49]
35 mm: zone of inhibition at 5 µg/disc [38]
34 mm: zone of inhibition at 5 µg/disc [5]
inactive: Activity [3] | Activity [34]
31 mm: zone of inhibition at 5 µg/disc [2]
0.5 µg/mL: MIC [4] | MIC [8] | MIC [22] | MIC [23] | MIC [31] | MIC [36] | MIC [41] | MIC [46]
26 mm: zone of inhibition at 5 µg/disc [26] | zone of inhibition at 5 µg/disc [27] | zone of inhibition at 5 µg/disc [28] | zone of inhibition at 5 µg/disc [45]
40 mm: zone of inhibition at 5 µg/disc [21]
22 mm: zone of inhibition at 5 µg/disc [16]
2 µg/mL: MIC [14] | MIC [24] | MIC [47]
64 µg/mL: MIC [7] | MIC [9] | MIC [39] | MIC [43]
1 µg/mL: MIC [17] | MIC [19]
> 4 µg/mL: MIC [25]
28 mm: zone of inhibition at 5 µg/disc [12]
0.25 µg/mL: MIC [20] | MIC [32] | MIC [33] | MIC [35] | MIC [37] | MIC [40] | MIC [42] | MIC [44]

Clc1ccc(COC(Cn2ccnc2)c2ccc(Cl)cc2Cl)c(Cl)c1 (stereo unspecified) [MICONAZOLE]
20 mm: zone of inhibition at 10 µg/disc [54]
inactive: Activity [50] | Activity [51] | Activity [52] | Activity [53] | Activity [55] | Activity [56] | Activity [57] | Activity [58] | Activity [59] | Activity [60] | Activity [61]
